Screens (PubChem)
An excerpt weighted towards active compounds, which were near 2.6% of everything screened.
SENP8 block-1: inhibitors of human SENP8 protease | Q96LD8 | recombinant SENP8, Nedd8 substrate fluorescence | inhibition, % at 20 µM | 360,000 tested, 0.64% active; in the data active = inhibition mostly above about 40%, no sharp cut-off; inactive = mostly below about 27%
Target sequence (Q96LD8 whole entry, looked up): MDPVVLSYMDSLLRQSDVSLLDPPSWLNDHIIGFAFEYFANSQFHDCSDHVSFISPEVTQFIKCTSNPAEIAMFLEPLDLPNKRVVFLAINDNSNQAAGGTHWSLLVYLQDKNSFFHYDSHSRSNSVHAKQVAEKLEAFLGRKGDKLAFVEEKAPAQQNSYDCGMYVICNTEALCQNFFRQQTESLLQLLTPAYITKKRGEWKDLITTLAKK
SENP1 inh: blocks the human SENP1 SUMO protease catalytic domain; recombinant SENP1 catalytic domain, CyPet-SUMO1-YPet FRET cleavage; inhibition, % at 10 µM; AID 624204; 360,000 tested, 0.21% active; Q9P0U3;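 active = inhibition at least 30% at 10 µM, raw YFP signal under a set limit, fluorescence ratio 0.5 to 1.5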
Target sequence (Q9P0U3 419-644 limits assumed): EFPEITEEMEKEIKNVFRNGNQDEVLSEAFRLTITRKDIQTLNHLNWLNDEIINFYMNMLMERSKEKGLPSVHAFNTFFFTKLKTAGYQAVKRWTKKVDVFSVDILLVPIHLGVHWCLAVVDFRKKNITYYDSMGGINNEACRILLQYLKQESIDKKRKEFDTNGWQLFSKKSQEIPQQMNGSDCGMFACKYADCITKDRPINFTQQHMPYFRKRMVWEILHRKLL
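Controls: no-enzyme wells low, DMSO-plus-enzyme wells high control. Test system: human recombinant His6-tagged SENP1 catalytic domain enzyme. Reagent: SFCypet-SUMO1-SFYpet FRET protein substrate, 25 nM final. Doses: one dose per compound, 10 µM, 0.5% DMSO. Detection: FRET, CFP and YFP emission. Timing: 50 min reaction at room temperature.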
Platelet DG rel: platelet dense granule release activity. human platelet-rich plasma, SFLLRN dense granule ATP release, luminescence. inhibition, %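 (compounds screened at 7.5 µM in platelet-rich plasma)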. 300,000 tested, 0.22% active. AID 1663;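 active = mean replicate score, as percent of positive control, at or above 50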
SENP7 inh: SENP7 protease inhibition; 330,000 tested, 1.5% active; AID 434973; inhibition, % at 5 µM; recombinant SENP7, Z-RLRGG-aminoluciferin luminescence, 40 min;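 active = inhibition above about 50% at the single test dose, limit read from the data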
SENP6 block: inhibitors of human SENP6 protease | Q9GZR1 | Recombinant SENP6 catalytic domain, aminoluciferin luminescence | inhibition, % at 10 µM | 330,000 tested, 1.8% active | AID 2599;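 active = inhibition above about 50% at the single tested dose, limit read from the data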
SENP8 block-2: inhibitors of human SENP8 protease; purified SENP8, Z-RLRGG-aminoluciferin cleavage, luminescence; inhibition, % at 10 µM; Q96LD8; 330,000 tested, 1.2% active; in the data active = inhibition above about 50%
SENP8 conf: human SENP8 inhibition, confirmed. inhibition, % at 12.5 µM. Recombinant SENP8, Z-RLRGG-aminoluciferin luminescence, 60 min. shares compounds with SENP7 inh. 6,200 tested, 40% active;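 active = mean inhibition across replicates above about 50%, limit read from the data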
SENP6 confirm: human SENP6 inhibition, confirmed | shares compounds with SENP7 inh | recombinant SENP6, Z-RLRGG-aminoluciferin luminescence | inhibition, % at 12.5 µM | 6,200 tested, 58% active | AID 488915
SENP7 conf: confirmation of human SENP7 protease inhibitors; 6,200 tested, 69% active; inhibition, % at 12.5 µM; shares compounds with SENP7 inh; recombinant SENP7, Z-RLRGG-aminoluciferin luminescence, 40 min
Casp3 SENP sel: selectivity test for SENP inhibitors: human caspase-3 inhibition. shares compounds with SENP7 inh. purified caspase-3, Z-DEVD-aminoluciferin luminescence, 60 min. inhibition, % at 12.5 µM. 6,200 tested, 60% active. AID 488918;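 active = mean inhibition above about 50%, limit read from the data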
Target sequence (P42574 28-227 limits assumed): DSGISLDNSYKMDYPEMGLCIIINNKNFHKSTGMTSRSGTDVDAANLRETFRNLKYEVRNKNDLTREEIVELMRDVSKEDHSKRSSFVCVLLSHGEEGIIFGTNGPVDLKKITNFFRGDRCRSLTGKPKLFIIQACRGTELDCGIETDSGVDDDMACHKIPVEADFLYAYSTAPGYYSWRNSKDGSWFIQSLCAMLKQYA
Luc interf: interferes with luciferase luminescence in SENP counter-screen | shares compounds with SENP7 inh | Pre-incubated SENP8/Z-RLRGG-aminoluciferin, luciferase luminescence interference | inhibition, % at 12.5 µM | 6,200 tested, 39% active | AID 488919;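 active = mean inhibition above about 50% when retested at one dose, limit read from the data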
Numbers stand for hits; . = inactive; / = not tested or not shown.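 Rule for the calls, unless noted: active = mean inhibition above about 50% in the one-dose retest (limit read from the data); inactive = the rest.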

SMILES	SENP8 block-1	SENP1 inh	Platelet DG rel	SENP7 inh	SENP6 block	SENP8 block-2	SENP8 conf	SENP6 confirm	SENP7 conf	Casp3 SENP sel	Luc interf
CC(=O)Nc1ccc(NS(=O)(=O)c2ccccc2)c2ccccc12	.	.	.	.	.	.	/	/	/	/	/
Cc1c(C)c2ccc(OCc3ccc(C(=O)O)o3)c(C)c2oc1=O	.	.	.	50.4	77.0	65.2	.	66.0	79.4	.	56.6
c1ccc(-n2nnc3c(N4CCOCC4)ncnc32)cc1	.	.	.	75	81	50	.	.	.	.	.
C(=C\c1nnc(-c2cccs2)o1)/c1ccccc1	.	.	.	.	81	74	.	61	88	65	.
Cc1cc(Nc2ccc(C)c(C)c2)c2ccccc2n1	.	.	.	.	.	.	/	/	/	/	/
Cc1ccc(NC(=O)COC(=O)CCc2c[nH]c3ccccc23)c(C)c1	.	.	/	.	.	.	/	/	/	/	/
Cc1csc(N/N=C/c2ccc(O)c([N+](=O)[O-])c2)n1	.	.	.	.	69	55	.	89	.	.	.
CC(=O)c1sc(NC(=O)c2ccccc2)nc1-c1ccccc1	.	.	.	61	75	63	.	71	88	51	54
CC1(C)CC(N2CCC(=O)N(C3CC(C)(C)NC(C)(C)C3)C2)CC(C)(C)N1	.	.	.	.	.	.	/	/	/	/	/
CCc1cccc(CC)c1C(OC(C)=O)c1cccnc1 (stereo not drawn)	.	.	.	.	.	55	.	.	.	.	.
O=C(Nc1nc2c(s1)CCCC2)c1ccc(Br)s1	.	.	.	53	60	.	.	.	86	.	.
O=C(O)C1CCN(c2c([N+](=O)[O-])cc(C(F)(F)F)cc2[N+](=O)[O-])CC1	.	.	.	.	.	.	/	/	/	/	/
Cc1[nH]n(C(N)=S)c(=O)c1N=Nc1ccc([N+](=O)[O-])cc1Cl	.	.	.	70	94	95	81	95	98	79	.
N#CC1=C(N)Oc2c(ccc3ccccc23)C1c1ccsc1 (stereo not drawn)	.	.	.	.	62	.	.	.	.	.	.
Cc1cc(N=NC(=O)c2ccccc2O)c2ccccc2c1O	.	.	.	.	.	.	/	/	/	/	/
COc1ccc(NC(=S)Nc2ccc3nc(C)c(C)nc3c2)cc1	.	.	.	.	.	.	/	/	/	/	/
Cc1cc2ccccn2c1C(=O)c1ccc(Cl)cc1	.	.	.	.	.	.	/	/	/	/	/
Cc1cc(/C=C2/C(=O)NN(c3ccccc3)C2=O)c(C)n1-c1ccc(O)cc1	50.4	.	.	.	78.5	55.5	.	65.7	91.1	62.5	.
Cc1c(C(=O)O)cccc1-c1ccc(/C=C2/NC(=O)N(c3ccccc3)C2=O)o1	.	.	.	.	64	60	.	79	92	.	.
O=C(c1ccc(F)cc1)c1cc2ccccc2o1	.	.	.	66.6	83.7	51.5	.	.	83.5	57.2	.
O=C(Nc1ccc(F)cc1F)c1ccc(-n2cccn2)nc1	.	.	.	.	.	.	/	/	/	/	/
CSc1ncnc2c1ncn2CCCNCCc1ccccn1	.	.	/	/	/	/	/	/	/	/	/
CCOc1ccc(/C(C)=N\NC(=O)Cc2ccccc2)cc1	.	.	.	.	96.3	.	.	.	.	.	.
Cc1[nH]n(-c2ccc([N+](=O)[O-])cc2)c(=O)c1C=NCCN1CCN(C(=O)c2cccc(F)c2)CC1	.	.	.	88	90	67	.	.	.	.	57
Cc1cnc(C(=O)Nc2cccc3ncccc23)cn1	.	.	.	.	.	.	/	/	/	/	/
SMILES	SENP8 block-1	SENP1 inh	Platelet DG rel	SENP7 inh	SENP6 block	SENP8 block-2	SENP8 conf	SENP6 confirm	SENP7 conf	Casp3 SENP sel	Luc interf
O=C(Nc1nc2c(F)c(F)c(F)cc2s1)c1ccco1	.	.	.	.	68	53	.	.	78	52	.
Cc1ccc(-c2noc(/C=C/c3ccccc3)n2)cc1	.	.	.	.	.	.	/	/	/	/	/
CCCSc1nnc(CSc2nc3nc(C)cc(C)n3n2)o1	.	.	.	.	.	.	/	/	/	/	/
O=C(CSC(=S)N1CCCCC1)c1ccccc1	.	.	.	74	74	63	.	63	90	73	67
O=C(/C=C/Nc1ccccc1)c1ccccc1	.	.	.	96	100	93	90	96	101	96	54
NC(=S)n1[nH]c(-c2ccc([N+](=O)[O-])cc2)c(N=Nc2ccc(O)cc2)c1=O	.	.	.	.	.	.	/	/	/	/	/
O=C(NC1CCN(C(=O)c2cccc([N+](=O)[O-])c2)CC1)c1ccccc1	.	.	.	.	.	.	/	/	/	/	/
O=C(CN1CCOCC1)NN=Cc1ccc([N+](=O)[O-])o1	.	.	/	/	/	/	/	/	/	/	/
CC(=O)Oc1ccc(-c2cc3ccccc3oc2=O)cc1	.	.	.	.	.	.	/	/	/	/	/
Clc1cccc(-c2nnc(-c3ccccc3)o2)c1	.	.	.	93.9	95.0	91.8	93.2	96.6	101.5	94.0	94.5
O=C(Oc1ccc(-c2cnc3ccccc3n2)cc1)c1ccco1	.	.	.	98	88	92	76	83	94	87	.
Cc1cc(NS(=O)(=O)c2ccc(NC(=O)Nc3cccc(Cl)c3)cc2)no1	.	.	.	69	84	72	.	81	93	67	59
Cn1c(C(=O)Nc2ccc3c(c2)OCO3)cc2sccc21	.	.	.	63	71	.	59	61	88	.	.
CC(=O)C12OC(C)(C)OC1CC1C3CCC4=CC(=O)C=CC4(C)C3(F)C(O)CC12C (stereo not drawn)	.	.	/	/	/	/	/	/	/	/	/
O=c1cc(-c2ccc(O)cc2)oc2cc(O)cc(O)c12	.	.	.	.	70	54	52	51	75	.	62
CCCCC(=O)OCC(=O)c1ccc(OCC)cc1	.	.	.	51	55	.	.	.	80	64	.
Cn1c(-c2ccccc2)cc2onc(-c3ccccc3)c2c1=O	.	.	/	95	95	95	.	.	55	.	.
CCCCN(C(=O)CC1CCCCC1)c1c(N)n(CCCC)c(=O)[nH]c1=O	.	.	/	/	/	/	/	/	/	/	/
O=C(N/N=C/c1ccc(OCC(=O)N2CCCCC2)cc1)c1ccccc1	.	.	.	.	.	.	/	/	/	/	/
O=C(CNS(=O)(=O)c1cccc(Br)c1)NCC1CCCCC1	.	.	.	.	.	.	/	/	/	/	/
